Experiment [1] is described as follows: In vivo inhibition of biosynthesis of leukotriene in rat peritoneal anaphylaxis model at 200 umol/kg. Format: functional. In short, it runs like this:
(§1)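 Rats receive a single oral dose of 200 µmol/kg, and in vivo activity is measured 1 h after dosing in the peritoneal anaphylaxis model. The result is given as % inhibition of leukotriene biosynthesis or flagged as not significant.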

The next experiment deals with Rattus norvegicus. Put plainly: Plasma concentration 1 hr after oral administration of a dose of 200 uM/kg. The class given is functional, organism-based. In short, it runs like this: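 Rats are dosed orally at 200 µmol/kg, and plasma drug concentration is measured 1 h later. Values are the average ± range of two determinations, and the stated detection limit is 2.0 µM.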

For experiment [2], the target named is T1, Polyunsaturated fatty acid 5-lipoxygenase (Rattus norvegicus, UniProt P12527).
T1 sequence (P12527 whole entry): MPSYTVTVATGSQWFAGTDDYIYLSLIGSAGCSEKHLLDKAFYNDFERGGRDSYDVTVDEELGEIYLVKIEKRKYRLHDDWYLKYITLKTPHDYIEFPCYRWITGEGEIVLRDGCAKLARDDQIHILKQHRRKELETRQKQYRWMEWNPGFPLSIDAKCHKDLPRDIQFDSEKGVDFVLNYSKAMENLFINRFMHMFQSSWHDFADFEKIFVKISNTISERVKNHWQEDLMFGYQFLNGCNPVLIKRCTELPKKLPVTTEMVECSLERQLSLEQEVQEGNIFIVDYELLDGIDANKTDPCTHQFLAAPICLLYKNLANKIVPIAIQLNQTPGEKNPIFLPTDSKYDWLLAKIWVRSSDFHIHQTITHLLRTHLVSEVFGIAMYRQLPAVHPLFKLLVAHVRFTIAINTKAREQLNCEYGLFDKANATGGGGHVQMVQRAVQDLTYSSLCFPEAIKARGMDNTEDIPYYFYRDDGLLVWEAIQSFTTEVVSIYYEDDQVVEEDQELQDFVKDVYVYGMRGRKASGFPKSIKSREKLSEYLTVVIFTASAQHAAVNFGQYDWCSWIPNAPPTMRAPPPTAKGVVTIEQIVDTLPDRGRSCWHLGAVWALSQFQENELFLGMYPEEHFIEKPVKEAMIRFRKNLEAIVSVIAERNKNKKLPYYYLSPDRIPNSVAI
Put plainly: In vitro inhibition of 5-lipoxygenase from RBL-1 cells. The class given is cell-based. In short, it runs like this:
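Enzyme source is the 20000g supernatant of RBL-1 cells, assayed for 5-lipoxygenase inhibition. IC50 is reported in µM with a range in parentheses.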

Experiment [3] in a line: In vivo inhibition of biosynthesis of leukotriene in rat peritoneal anaphylaxis model at 200 uM/Kg. The class given is functional. An outline of the steps: as §1
Experiment [4] is described as follows: In vivo Inhibition of biosynthesis of leukotriene in rat peritoneal anaphylaxis model. The class given is functional. In short, it runs like this:
(§2)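 Test compounds are given orally to rats in the peritoneal anaphylaxis model, and leukotriene biosynthesis is measured in vivo. ED50 is expressed in µmol/kg, with the range in parentheses and the mg/kg equivalent.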

The nature of experiment [5]: In vivo inhibition of biosynthesis of leukotriene in rat peritoneal anaphylaxis model. The class given is functional. An outline of the steps: as §2
Experiment [6] in a line: In vivo inhibition of biosynthesis of leukotriene in rat peritoneal anaphylaxis model; non significant at 200 umol/kg. The class given is functional. In short, it runs like this:
as §1

A short description of experiment [7]: In vivo inhibition of biosynthesis of leukotriene in rat peritoneal anaphylaxis model at 200 uMKg. Format: functional. In short, it runs like this: as §1
The nature of experiment [8]: In vivo inhibition of biosynthesis of leukotriene in rat peritoneal anaphylaxis model at 200 mg/Kg. Format: functional.
Setting [9] is: Rattus norvegicus, read-out: ED50.

Each structure is given as a SMILES string.

What is called inhibition in vivo is how much of the control response was suppressed. As usually defined, the IC50 is the point on the concentration scale where inhibition reaches its midpoint. Lower therefore signals higher potency. Consider `CC(c1ccc(OCc2ccccc2)cc1)N(O)C(=O)c1ccccc1` (stereo not given), for which the inhibition in vivo at 200 µmol/kg in [1] was less than 40%. The Concentration in the experiment on Rattus norvegicus is less than 2 µM. This compound had an IC50 in experiment [2] of 690 nM.

As usually defined, the Inhibition is the relative decrease from the control value, in per cent. Higher therefore signals strong suppression. As to `CC(=O)N(O)C(C)c1ccc(OC(c2ccccc2)C(C)C)cc1` (stereo not given), the Inhibition in experiment [3] was less than 40%. The Concentration in the experiment with Rattus norvegicus stood at 10.7 µM. Moreover, the IC50 in experiment [2] worked out at 610 nM.

`CCCCOc1ccc(C(CCCC)N(O)C(C)=O)cc1` (stereo not given): the inhibition in vivo at 200 µmol/kg in [1] was less than 40%. Also, the IC50 in experiment [2] stood at 570 nM.

Compound `CCCCOc1ccc(C(C(C)C)N(O)C(C)=O)cc1` (stereo not given) displayed a Concentration in the experiment with Rattus norvegicus of less than 2 µM. For the same compound, the IC50 in [2] is 880 nM.

Compound `CCCCOc1ccc(C(C)N(O)C(=O)c2ccccc2)cc1` (stereo not given) yielded an inhibition in vivo at 200 µmol/kg in [1] of less than 40%. The compound further showed an IC50 in experiment [2] of 1300 nM.

`CCCCOc1ccc(C(C)N(O)C(C)=O)cc1` (stereo not given): the ED50 in experiment [4] (setting [9]) was determined as 17 mg/kg; in experiment [5] (setting [9]) it was 68 µmol/kg. Also, the Concentration in the experiment on Rattus norvegicus is 65.7 µM. Besides, the IC50 in [2] came to 790 nM.

As for `CC(c1ccc(OCc2ccccc2)cc1)N(O)C=O` (stereo not given), the Concentration in the experiment on Rattus norvegicus worked out at 2.3 µM. The compound further yielded an inhibition in vivo at 200 µmol/kg in [6] of less than 40%. In experiment [2], the IC50 worked out at 940 nM.

`CC(=O)N(O)Cc1ccc(OCc2ccccc2)cc1` showed a Concentration in the experiment on Rattus norvegicus of 2.1 µM. The same compound showed an IC50 in experiment [2] of 460 nM.

The compound `CCCCOc1ccc(CC(C)N(O)C(C)=O)cc1` (stereo not given) gave an Inhibition in experiment [7] of 74%. This compound also showed an IC50 in experiment [2] of 540 nM.

`CC(=O)N(O)C(C)c1ccc(C(C)Oc2ccccc2)cc1` (stereo not given) registered an Inhibition in [3] of 47%. The compound further gave an IC50 in [2] of 460 nM.

`CC(=O)N(O)C(C)c1ccc(Oc2ccccc2)cc1` (stereo not given): the ED50 in experiment [4] (setting [9]) was 12 mg/kg; in [5] (setting [9]) it was 47 µmol/kg. The Concentration with Rattus norvegicus stood at 52 µM. The compound further showed an IC50 in [2] of 370 nM.

`CCCCOc1ccc(C(C)N(O)C=O)cc1` (stereo not given) returned an inhibition in vivo at 200 µmol/kg in experiment [1] of less than 40%. This compound also had an IC50 in experiment [2] of 1900 nM.

For the compound `CCCCOc1ccc(C(CC)N(O)C(C)=O)cc1` (stereo not given), the ED50 in experiment [4] (setting [9]) came out at 50 mg/kg; in experiment [5] (setting [9]), 188 µmol/kg. This compound returned an IC50 in experiment [2] of 740 nM.

On to `CCCCOc1cccc(C(C)N(O)C(C)=O)c1` (stereo not given), for which, in [2], the IC50 was determined as 390 nM.

For the compound `CC(=O)N(O)C(C)c1ccc(OCCc2ccccc2)cc1` (stereo not given), the ED50 in experiment [4] (setting [9]) is 15 mg/kg; in [5] (setting [9]), 49 µmol/kg. In experiment [2], this compound showed an IC50 of 410 nM.

Regarding `CC(=O)N(O)C(C)c1cccc(OCc2ccccc2)c1` (stereo not given), the ED50 turned out to be 19 mg/kg in experiment [4] (setting [9]) and 68 µmol/kg in experiment [5] (setting [9]). This compound also had an IC50 in experiment [2] of 330 nM.

`CC(=O)N(O)C(c1ccc(OCc2ccccc2)cc1)C(C)C` (stereo not given) displayed an inhibition in vivo at 200 µmol/kg in [1] of less than 40%. The compound also came in with an IC50 in [2] of 780 nM.

`CC(=O)N(O)C(C)c1ccc(OC2c3ccccc3-c3ccccc32)cc1` (stereo not given): the Inhibition in [3] was less than 40%. The same compound gave an IC50 in experiment [2] of 4900 nM.

As to `CC(=O)N(O)C(C)c1ccc(OCc2c(C)cc(C)cc2C)cc1` (stereo not given), in [3], the Inhibition is given as less than 40%. Further, it took 620 nM to reach half-maximal inhibition in experiment [2] (IC50).

On to `CCCCOc1ccc(C(C)(C)N(O)C(C)=O)cc1`, for which the inhibition in vivo at 200 µmol/kg in experiment [1] is less than 40%. Also, in experiment [2], it took 650 nM to reach half-maximal inhibition (IC50).

`CC(=O)N(O)C(C)c1ccc(/C=C/c2ccccc2)cc1` (stereo not given) had an IC50 in experiment [2] of 290 nM.

`CC(=O)N(O)C(C)c1ccccc1OCc1ccccc1` (stereo not given) returned an inhibition in vivo at 200 mg/kg in experiment [8] of less than 40%. Besides, the IC50 in experiment [2] stood at 760 nM.

For the compound `CC(=O)N(O)C(C)c1ccc(OCc2ccccc2)cc1` (stereo in doubt; 5) [listing 1 of 2 here], the results for the ED50 in experiment [4] and in experiment [5] were 8 mg/kg and 28 µM/kg, respectively.

For `CC(=O)N(O)C(C)c1ccc(OCc2ccc3ccccc3n2)cc1` (stereo not given), the ED50 was found to be 17 mg/kg in experiment [4] (setting [9]) and 51 µmol/kg in experiment [5] (setting [9]). The same compound registered an IC50 in experiment [2] of 400 nM.

In the case of `CC(=O)N(O)C(C)c1ccc(OCc2ccncc2)cc1` (stereo not given), the ED50 amounted to 9 mg/kg in experiment [4] (setting [9]) and 32 µmol/kg in [5] (setting [9]). This compound also came in with a Concentration in the experiment on Rattus norvegicus of 152 µM. The compound further showed an IC50 in [2] of 2600 nM.

For `CCCCOc1ccc(CCN(O)C(C)=O)cc1`, the inhibition in vivo at 200 µmol/kg in [1] is less than 40%. Besides, in experiment [2], the IC50 was found to be 380 nM.

In turn, `CC(=O)N(O)C(C)c1ccc(SCc2ccccc2)cc1` (stereo not given) returned an IC50 in experiment [2] of 190 nM.

Compound `CC(=O)N(O)C(C)c1ccc(OCc2ccccc2)cc1` (stereo in doubt; 7) gave an IC50 in [2] of 370 nM.

With `CC(=O)N(O)C(C)c1ccc(OC(C)c2ccccc2)cc1` (stereo not given), the ED50 in experiment [4] (setting [9]) was determined as 28 mg/kg; in [5] (setting [9]), 92 µmol/kg. In addition, the Concentration in the experiment on Rattus norvegicus stood at 106 µM. In [2], it took 500 nM to reach half-maximal inhibition (IC50).

For the compound `CC(=O)N(O)C(C)c1ccc(OCc2ccccc2)cc1` (stereo in doubt; 5) [listing 2 of 2 here], the Concentration in the experiment with Rattus norvegicus is 70 µM.

In turn, `CC(C)C(=O)N(O)C(C)c1ccc(OCc2ccccc2)cc1` (stereo not given) registered an inhibition in vivo at 200 µmol/kg in experiment [1] of less than 40%. For the same compound, the IC50 in experiment [2] came out at 470 nM.

On to `CCCCOc1ccc(CCC(C)N(O)C(C)=O)cc1` (stereo not given), for which the ED50 turned out to be 35 mg/kg in [4] (setting [9]) and 120 µmol/kg in experiment [5] (setting [9]). Half-maximal inhibition in [2] (IC50) required 360 nM.

On to `CCCCOc1ccc(OCCN(O)C(C)=O)cc1`, for which the results for the ED50 in [4] (setting [9]) and in experiment [5] (setting [9]) were 22 mg/kg and 84 µmol/kg, respectively. In experiment [2], this compound displayed a half-maximal inhibitory concentration (IC50) of 750 nM.

Compound `CCCCOc1ccc(CCCN(O)C(C)=O)cc1` yielded an IC50 in experiment [2] of 320 nM.

The compound `CCCCOc1ccc(CN(O)C(C)=O)cc1` showed an IC50 in [2] of 1100 nM.
